The values below come from article PMC7906590 (ACS Omega, 2021).

For series [1], the target named is adenosine A2A (hADORA2A) receptor (Homo sapiens, UniProt P29274). The series is described as follows: cAMP ELISA in NECA/ADA-stimulated hADORA2A-HEK293 cells. Type of series: cell-based.
A short description of series [2]: Photostability of solution, HPLC purity after 1 h of light exposure. Type of series: physicochemical. To be noted: 1 h light exposure. The gist of the method:
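Test compound dissolved in acetonitrile–potassium dihydrogen phosphate solution. A reference solution was kept in the dark, and a second sample was exposed to light for 1 h. Purity of each was determined by HPLC with DAD detection.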

Chain of adenosine A2A (hADORA2A) receptor (P29274 whole entry): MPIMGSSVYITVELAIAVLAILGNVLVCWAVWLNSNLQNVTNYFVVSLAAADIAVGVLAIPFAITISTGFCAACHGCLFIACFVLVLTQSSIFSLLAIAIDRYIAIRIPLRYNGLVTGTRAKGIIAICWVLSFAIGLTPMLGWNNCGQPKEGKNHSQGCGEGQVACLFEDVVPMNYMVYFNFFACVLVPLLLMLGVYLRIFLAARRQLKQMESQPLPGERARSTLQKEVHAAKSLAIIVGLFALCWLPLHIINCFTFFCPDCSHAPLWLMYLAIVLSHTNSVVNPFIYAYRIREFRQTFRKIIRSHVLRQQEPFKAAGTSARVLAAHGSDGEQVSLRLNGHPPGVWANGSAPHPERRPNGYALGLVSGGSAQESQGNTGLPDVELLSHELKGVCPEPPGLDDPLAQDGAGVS

Usually IC50 stands for the midpoint of a concentration-inhibition curve. As for `Nc1ncnc2[nH]c(/C=C/c3ccccc3)nc12` [II-1-1, (E) -8-styryl-9H-purine-6-amine], in series [1], the IC50 is above 421 µM.

Regarding `CCn1c(=O)c2c(nc(/C=C/c3ccc(OC)c(OC)c3)n2C)n(CC)c1=O` [Istradefylline, istradefylline], in series [2], the “isomerization after 1 h of light exposure” value is listed as “about 1/3”.
